# Experimental data taken from the RNAGym collection of RNA variant scans (doi:10.1126/science.aae0568).
# Fewer inactive variants are shown than the library holds.
# B1: tRNA (parent)
# chain: GUUCCGUUGGCGUAAUGGUAACGCGUCUCCCUCCUAAGGAGAAGACUGCGGGUUCGAGUCCCGUACGGAACG
# Variants of: B1
# Assay: yeast fitness relative to wild type (ratio to wild type); higher = fitter; tRNA-Arg(CCU), competitive growth, 37 C, YPD
# Method in brief: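 Changes in genotype frequencies gave Darwinian fitness relative to wild type. Frequencies were read by 100-nucleotide paired-end sequencing of gene amplicons before and after pooled Saccharomyces cerevisiae strains, carrying tRNA-Arg(CCU) gene variants at the native locus, were competed in YPD at 37°C for 24 hours in six replicates. A genotype was kept only with ≥ 100 starting reads, and estimates < 0.5 were set to 0.5.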
row,Variant,yeast fitness
1,GUUCCGUUGGCGUAAUGGUAACGCGUCUCGCUCCUAGGGCGAAGACUGCGGGUUAGACUCCCGUUCGGAUCG [C30G A37G A40C C55A G58C A65U A70U],0.542
2,GUUCCGUUGGCGUAAUGGUAACGCGUCUCGCUCUUAAGGAGAAGACUGGGGGUUCGAGUCCCGUACGGAACG [C30G C34U C49G],0.615
3,GUUCCGUUGGCGUAAUGGUAACGCGUCUCGCUCCUAAGGAGCAGACUGCGGGUUCAAGUCCCGUACGGAACG [C30G A42C G56A],≤ 0.5
4,GUUCCGUUGGCGUAAUGGUAACGCGUCUCGCUCCUAAGGAGAAGACUGCGGGUUCGAGUCCCGUACGGUACG [C30G A69U],0.669
5,GUUCCGUUGGCGUAAUGGUAACGCGUCUCGCUUCUAAGGAGAAGACUGCGGGUUCGAGUCCCGUAUGGAACG [C30G C33U C66U],≤ 0.5
6,GUUCCGUUGGCGUAAUGGUAACGCGUCUCGCUCCUAGGGAGAUGACUGCGGGUUCGAGUCCCGUACGGAACG [C30G A37G A43U],0.593
7,GUUCCGUUGGCGUAAUGGUAACGCGUCUCGCUCCUAAGGCGAAGACUGCGGGUUCGAGUCCCGUACGGAACG [C30G A40C],0.595
8,GUUCCGUUGGCGUAAUGGUAACGCGUCUCGCUCCUAAGGGGAAGACUGCGGGUUCGAGUCCCGUACGGAACG [C30G A40G],0.605
9,GUUCCGUUGGCGUAAUGGUAACGCGUCUCGCUACUAAGGAGAAGACUGCGGGUUCGAGUCCCGUACGGAACG [C30G C33A],0.563
10,GUUCCGUUGGCGUAAUGGUAACGCGUCUCGCUGCUAAGGAGAAGACUGCGGGUUCGAGUCCCGUACGGAACG [C30G C33G],≤ 0.5
11,GUUCCGUUGGCGUAAUGGUAACGCGUCUCGCUCGUAAGGAGAAGACUGCGGGUUCGUGUCCCGUACGGAACG [C30G C34G A57U],≤ 0.5
12,GUUCCGUUGGCGUAAUGGUAACGCGUCUCGCUCGUAGGGAGAAGGCUGCGGGUUCGAGUCCCGUACGGAACG [C30G C34G A37G A45G],≤ 0.5
13,GUUCCGUUGGCGUAAUGGUAACGCGUCUCGCUCCUAGGGAGAAGACUGCGGGUUCGAGUCUCGUACGGAACG [C30G A37G C61U],≤ 0.5
14,GUUCCGUUGGCGUAAUGGUAACGCGUCUCGCUCCUAAGGAGAAGACUGCGGGUUCGAGUCCCGUUCGGAACG [C30G A65U],0.589
15,GUUCCGUUGGCGUAAUGGUAACGCGUCUCGCUCCUAAGGAGAAGACUGCGGGUUCGAGUCCCGUCCGGAACG [C30G A65C],0.68
16,GUUCCGUUGGCGUAAUGGUAACGCGUCUCGCUCUUAAGGAGAAGACUGGGGGUUUGAGUCCCGUACGGAACG [C30G C34U C49G C55U],≤ 0.5
17,GUUCCGUUGGCGUAAUGGUAACGCGUCUCGCUCCUAUGGAGAAGACCGCGGGUUCGAGUACCGUACGGAACG [C30G A37U U47C C60A],0.68
18,GUUCCGUUGGCGUAAUGGUAACGCGUCUCGCUCAUAAGGAGAAGACUGCGGGUUCGUGUCGCGUACGGAACG [C30G C34A A57U C61G],≤ 0.5
19,GUUCCGUUGGCGUAAUGGUAACGCGUCUCGCUCGUAGGGAGAAGACUGCGGGUUCGAGUCCCGUACGGAACG [C30G C34G A37G],0.811

row,Variant,yeast fitness
1,GUUCCGUUGGCGUAAUGGUAACGCGUCUCGCUCCUAAGGAGACGACUGCGGGUUCGAGUGCCGUACGGAACG [C30G A43C C60G],≤ 0.5
2,GUUCCGUUGGCGUAAUGGUAACGCGUCUCGCUCAUAAGGAGAAGACUGCGGCUUCGAGUCCCGUACGGAACG [C30G C34A G52C],≤ 0.5
3,GUUCCGUUGGCGUAAUGGUAACGCGUCUCGCUCCUAAGGAGAUGACUCCGGGUUAGAGUCCCAUACGGAACG [C30G A43U G48C C55A G63A],≤ 0.5
4,GUUCCGUUGGCGUAAUGGUAACGCGUCUCGCUCAUAAGGAGAAGACUGGAGGUUCGAGCCCCGUACGGAACG [C30G C34A C49G G50A U59C],≤ 0.5
5,GUUCCGUUGGCGUAAUGGUAACGCGUCUCGCUCGUAAGGAGAAGACUGCGGGUUCGAGUCCCGUAUGGAACG [C30G C34G C66U],≤ 0.5
6,GUUCCGUUGGCGUAAUGGUAACGCGUCUCGGAUCUAAGGAGAAGACUGCGGGUUCGAGUCCCGUACGGAACG [C30G C31G U32A C33U],0.554
7,GUUCCGUUGGCGUAAUGGUAACGCGUCUCGCUCCUAGGGAGAAGACUGCGGGUUGGAGUCCCGUACGGAACG [C30G A37G C55G],0.537
8,GUUCCGUUGGCGUAAUGGUAACGCGUCUCGCUUCUAAGGAGAAGACUGCGGGUUCGAAUCCCGUACGGAACG [C30G C33U G58A],≤ 0.5
9,GUUCCGUUGGCGUAAUGGUAACGCGUCUCGCUUCUAAGGAGAAGACUGCGGGUUCGACUCCCGUACGGAACG [C30G C33U G58C],0.574
10,GUUCCGUUGGCGUAAUGGUAACGCGUCUCGAUCCUAAGGAGAAGACGGCGGGUUCGACUCCCGUACGGAACG [C30G C31A U47G G58C],≤ 0.5
11,GUUCCGUUGGCGUAAUGGUAACGCGUCUCGUCCCUAAGGAGAAGACUGCGGGUUCGAGUCCCGUACGGAACG [C30G C31U U32C],≤ 0.5
12,GUUCCGUUGGCGUAAUGGUAACGCGUCUCGCUCCUAAGGAGAAGUCUGCGGGUUCGAGUGCUGUAGGGAACG [C30G A45U C60G C62U C66G],≤ 0.5
13,GUUCCGUUGGCGUAAUGGUAACGCGUCUCGCUCCUAAGGAGAAGAUUGCGGGUUCGAGUCCCGUACGGAACG [C30G C46U],0.648
14,GUUCCGUUGGCGUAAUGGUAACGCGUCUCGCUCCUAAGGAGAAGAAUGCGGGUUCGAGUCCCGUACGGAACG [C30G C46A],0.587
15,GUUCCGUUGGCGUAAUGGUAACGCGUCUCGCUCCUAUGGAGAAGACUGCGGGUUCGAGUCCCGUACGGAACG [C30G A37U],0.615
16,GUUCCGUUGGCGUAAUGGUAACGCGUCUCGCUCCUAGGGAGAAGACUGCGGGUUCGAGUCCCGUACGGAACG [C30G A37G],0.513
17,GUUCCGUUGGCGUAAUGGUAACGCGUCUCGCUCCUAAGGAGAAGAUUGGGGGUUCGAGUCCCGAACGGAACG [C30G C46U C49G U64A],≤ 0.5
18,GUUCCGUUGGCGUAAUGGUAACGCGUCUCGCUUCUAAGGAGAAGACUGCGGGUUCGACUCCCGAAUGGAACG [C30G C33U G58C U64A C66U],≤ 0.5
19,GUUCCGUUGGCGUAAUGGUAACGCGUCUCGCUCCUAAGGAGAAGGCCGCGGGUUCGAGUCCCGUACGGAACG [C30G A45G U47C],≤ 0.5
